Calls of active or inactive are those of the source. No cut-off for these calls is given here.
Tests used:
[1] = molecular target: Metabotropic glutamate receptor 5 (Rattus norvegicus, UniProt P31424); assay: Modulation of rat mGlu5 receptor assessed as calcium mobilization by cell based fluorescence assay; format: functional
Summary of the method: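 Calcium mobilization assay with fluorescence read-out in cells expressing mGlu5; full concentration-response curves; % Glu Max is the amplitude of response with 30 μM test compound as a percentage of the maximal response to 100 μM glutamate; values averaged over n-3.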

[2] = molecular target: Metabotropic glutamate receptor 5 (Rattus norvegicus) (UniProt P31424); assay: Modulation of rat mGlu5 receptor assessed as assessed as calcium mobilization at 30 uM by cell based fluorescence assay; format: functional
[3] = molecular target: Metabotropic glutamate receptor 3 (Rattus norvegicus, UniProt P31422); assay: Negative allosteric modulation of rat mGlu3 receptor assessed as calcium mobilization by cell based fluorescence assay; format: functional
Summary of the method: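 Cell line stably expressing rat mGlu3 with the promiscuous G-protein Gα15. Calcium mobilization with fluorescence read-out, inhibition of the glutamate response. Full concentration-response curves, top concentration 30 μM. % Glu Max is the response with 30 μM test compound as a percentage of the maximal response to 100 μM glutamate. Values averaged over n-3.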

[4] = molecular target: Metabotropic glutamate receptor 5 (Rattus norvegicus) (UniProt P31424); assay: Negative allosteric modulation of rat mGlu5 receptor assessed as calcium mobilization by cell based fluorescence assay; format: functional
[5] = molecular target: Metabotropic glutamate receptor 3 (Rattus norvegicus) (UniProt P31422); assay: Negative allosteric modulation of rat mGlu3 receptor assessed as amplitude response at 30 uM relative to glutamate
Summary of the method: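 Calcium mobilization in cell line stably expressing rat mGlu3 with promiscuous Gα15; fluorescence read-out; amplitude of glutamate response with 30 μM test compound expressed as percentage of maximal response (100 μM glutamate); average of n = 3.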

[6] = molecular target: Metabotropic glutamate receptor 5 (Rattus norvegicus) (UniProt P31424); assay: Positive allosteric modulation of rat mGlu5 receptor assessed as calcium mobilization by cell based fluorescence assay; format: functional

Sequence of Metabotropic glutamate receptor 3 (P31422 whole entry): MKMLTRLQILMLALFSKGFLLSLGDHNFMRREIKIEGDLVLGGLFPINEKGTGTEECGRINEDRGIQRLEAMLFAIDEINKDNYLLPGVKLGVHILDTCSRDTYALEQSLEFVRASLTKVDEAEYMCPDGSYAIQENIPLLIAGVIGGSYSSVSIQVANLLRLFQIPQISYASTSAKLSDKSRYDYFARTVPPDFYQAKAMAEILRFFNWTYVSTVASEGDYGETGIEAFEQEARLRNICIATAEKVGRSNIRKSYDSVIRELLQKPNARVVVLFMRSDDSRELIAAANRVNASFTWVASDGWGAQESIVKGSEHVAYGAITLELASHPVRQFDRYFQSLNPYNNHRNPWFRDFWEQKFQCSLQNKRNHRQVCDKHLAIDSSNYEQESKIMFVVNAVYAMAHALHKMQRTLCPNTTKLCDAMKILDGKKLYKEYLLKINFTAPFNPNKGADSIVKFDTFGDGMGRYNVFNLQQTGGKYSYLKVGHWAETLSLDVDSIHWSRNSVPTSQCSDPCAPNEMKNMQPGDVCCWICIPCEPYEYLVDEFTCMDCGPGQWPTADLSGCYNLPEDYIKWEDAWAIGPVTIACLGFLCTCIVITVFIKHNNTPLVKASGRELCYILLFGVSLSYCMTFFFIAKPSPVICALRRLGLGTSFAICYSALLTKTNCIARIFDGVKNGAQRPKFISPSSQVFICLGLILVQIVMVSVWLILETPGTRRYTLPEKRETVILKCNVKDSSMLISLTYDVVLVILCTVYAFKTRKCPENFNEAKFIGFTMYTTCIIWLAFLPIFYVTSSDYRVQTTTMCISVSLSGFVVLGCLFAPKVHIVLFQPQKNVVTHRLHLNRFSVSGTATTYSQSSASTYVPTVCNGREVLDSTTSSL
Sequence of Metabotropic glutamate receptor 3 (Rattus norvegicus) (P31422 23-879 limits assumed): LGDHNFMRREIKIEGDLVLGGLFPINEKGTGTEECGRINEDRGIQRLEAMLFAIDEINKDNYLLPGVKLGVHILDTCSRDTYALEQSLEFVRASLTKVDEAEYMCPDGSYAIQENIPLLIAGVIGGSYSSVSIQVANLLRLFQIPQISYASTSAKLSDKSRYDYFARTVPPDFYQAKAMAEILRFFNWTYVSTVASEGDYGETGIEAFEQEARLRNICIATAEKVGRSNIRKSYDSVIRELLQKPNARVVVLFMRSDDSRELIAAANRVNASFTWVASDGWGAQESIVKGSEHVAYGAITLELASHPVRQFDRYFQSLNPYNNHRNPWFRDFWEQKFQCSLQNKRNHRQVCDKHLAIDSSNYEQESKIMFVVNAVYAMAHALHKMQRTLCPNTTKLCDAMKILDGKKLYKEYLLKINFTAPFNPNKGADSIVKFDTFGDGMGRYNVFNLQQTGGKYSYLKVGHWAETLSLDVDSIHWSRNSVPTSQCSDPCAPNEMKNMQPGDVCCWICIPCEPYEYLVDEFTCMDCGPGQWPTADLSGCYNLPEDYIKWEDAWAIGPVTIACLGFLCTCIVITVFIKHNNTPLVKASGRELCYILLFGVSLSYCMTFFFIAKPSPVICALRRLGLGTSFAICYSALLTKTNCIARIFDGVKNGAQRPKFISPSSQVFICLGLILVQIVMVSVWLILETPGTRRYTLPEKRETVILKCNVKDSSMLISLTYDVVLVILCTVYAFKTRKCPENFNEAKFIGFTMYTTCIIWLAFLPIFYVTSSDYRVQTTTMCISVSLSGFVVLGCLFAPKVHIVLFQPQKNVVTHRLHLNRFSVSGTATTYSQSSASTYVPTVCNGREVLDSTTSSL
Sequence of Metabotropic glutamate receptor 5 (Rattus norvegicus) (P31424 21-1203 limits assumed): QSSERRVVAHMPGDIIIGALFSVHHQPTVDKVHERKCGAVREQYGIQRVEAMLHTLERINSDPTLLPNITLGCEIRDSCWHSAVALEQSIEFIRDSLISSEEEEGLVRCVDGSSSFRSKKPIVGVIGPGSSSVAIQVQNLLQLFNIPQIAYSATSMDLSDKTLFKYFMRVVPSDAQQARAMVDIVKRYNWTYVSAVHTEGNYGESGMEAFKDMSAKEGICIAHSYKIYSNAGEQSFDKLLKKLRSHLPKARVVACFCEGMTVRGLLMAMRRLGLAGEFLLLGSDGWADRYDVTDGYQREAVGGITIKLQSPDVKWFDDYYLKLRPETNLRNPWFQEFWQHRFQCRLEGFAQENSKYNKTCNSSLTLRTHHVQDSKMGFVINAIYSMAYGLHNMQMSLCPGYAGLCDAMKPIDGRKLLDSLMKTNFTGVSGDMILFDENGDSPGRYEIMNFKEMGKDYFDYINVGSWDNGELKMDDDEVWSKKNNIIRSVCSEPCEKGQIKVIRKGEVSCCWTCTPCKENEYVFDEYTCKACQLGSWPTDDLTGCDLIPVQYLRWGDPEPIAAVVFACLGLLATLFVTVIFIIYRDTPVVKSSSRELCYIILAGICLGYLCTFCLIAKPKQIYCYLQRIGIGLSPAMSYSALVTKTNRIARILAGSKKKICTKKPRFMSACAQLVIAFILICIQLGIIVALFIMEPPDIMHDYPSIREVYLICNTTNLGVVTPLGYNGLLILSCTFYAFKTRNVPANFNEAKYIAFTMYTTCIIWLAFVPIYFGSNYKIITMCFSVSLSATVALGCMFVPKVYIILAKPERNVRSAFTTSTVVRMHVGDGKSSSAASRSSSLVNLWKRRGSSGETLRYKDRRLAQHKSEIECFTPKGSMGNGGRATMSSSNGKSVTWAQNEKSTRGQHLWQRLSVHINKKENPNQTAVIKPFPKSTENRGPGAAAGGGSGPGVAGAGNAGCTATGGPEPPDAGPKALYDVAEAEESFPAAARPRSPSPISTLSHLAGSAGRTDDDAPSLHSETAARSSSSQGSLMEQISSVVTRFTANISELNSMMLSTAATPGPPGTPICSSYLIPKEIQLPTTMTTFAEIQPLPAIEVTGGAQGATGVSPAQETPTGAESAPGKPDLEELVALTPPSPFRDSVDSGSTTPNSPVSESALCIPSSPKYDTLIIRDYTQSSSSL
Sequence of Metabotropic glutamate receptor 5 (P31424 whole entry): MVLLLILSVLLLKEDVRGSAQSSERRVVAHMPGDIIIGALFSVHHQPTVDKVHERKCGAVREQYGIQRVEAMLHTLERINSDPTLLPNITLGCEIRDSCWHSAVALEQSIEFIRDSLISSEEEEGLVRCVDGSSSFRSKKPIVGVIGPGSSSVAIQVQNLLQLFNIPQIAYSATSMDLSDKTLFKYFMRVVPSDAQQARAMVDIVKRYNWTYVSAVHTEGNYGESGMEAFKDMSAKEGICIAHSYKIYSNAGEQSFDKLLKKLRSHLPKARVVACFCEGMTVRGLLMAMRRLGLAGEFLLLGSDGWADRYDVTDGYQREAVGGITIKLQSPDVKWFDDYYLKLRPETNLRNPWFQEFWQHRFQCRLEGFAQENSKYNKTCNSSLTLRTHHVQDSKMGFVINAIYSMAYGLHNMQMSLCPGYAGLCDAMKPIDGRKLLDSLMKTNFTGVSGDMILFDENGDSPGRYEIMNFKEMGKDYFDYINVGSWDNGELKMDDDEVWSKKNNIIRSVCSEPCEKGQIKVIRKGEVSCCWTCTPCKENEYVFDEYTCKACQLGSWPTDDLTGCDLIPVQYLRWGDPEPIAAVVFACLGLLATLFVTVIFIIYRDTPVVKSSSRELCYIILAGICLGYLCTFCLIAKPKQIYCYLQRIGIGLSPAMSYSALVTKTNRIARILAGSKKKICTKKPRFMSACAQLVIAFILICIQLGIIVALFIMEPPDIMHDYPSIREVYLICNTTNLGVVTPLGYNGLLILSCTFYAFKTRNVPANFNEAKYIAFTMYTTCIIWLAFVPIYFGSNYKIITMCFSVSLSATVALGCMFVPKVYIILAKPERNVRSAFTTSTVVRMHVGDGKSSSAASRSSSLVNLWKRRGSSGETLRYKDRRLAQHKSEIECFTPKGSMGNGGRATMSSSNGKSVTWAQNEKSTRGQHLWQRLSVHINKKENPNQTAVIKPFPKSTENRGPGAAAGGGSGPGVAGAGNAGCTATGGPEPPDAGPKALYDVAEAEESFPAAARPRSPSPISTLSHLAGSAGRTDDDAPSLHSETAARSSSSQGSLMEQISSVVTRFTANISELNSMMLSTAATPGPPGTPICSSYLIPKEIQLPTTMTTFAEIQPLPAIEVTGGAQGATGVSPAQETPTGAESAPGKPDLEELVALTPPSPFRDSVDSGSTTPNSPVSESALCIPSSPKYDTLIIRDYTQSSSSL

C[C@@H]1CN(c2ccccn2)C(=O)c2cc(COc3ccc(F)cn3)nn21
EC50 [1]: 3520 nM | Activity [2]: 3.71% | IC50 [3]: 915 nM | Activity [4]: Active | Activity [5]: 0.96%

Cc1cccc(OCc2cc3n(n2)[C@H](C)CN(c2ccc(F)cc2)C3=O)c1
EC50 [1]: > 10000 nM | Activity [2]: 39.7% | IC50 [3]: 1440 nM | Activity [4]: Active | Activity [5]: 2.35%

Cc1ccnc(OCc2cc3n(n2)[C@H](C)CN(c2ccc(F)cc2)C3=O)c1
EC50 [1]: > 10000 nM | Activity [2]: 46.9% | IC50 [3]: 2090 nM | Activity [4]: Active | Activity [5]: 0.86%

C[C@@H]1CN(c2cccc(F)n2)C(=O)c2cc(COc3ccc(Cl)cn3)nn21
EC50 [1]: > 10000 nM | Activity [2]: 24.8% | IC50 [3]: 294 nM | Activity [4]: Active | Activity [5]: 1.75%

C[C@@H]1CN(c2cccc(F)c2F)C(=O)c2cc(COc3ccc(Cl)cn3)nn21
EC50 [1]: 6680 nM | Activity [2]: 36.1% | Activity [6]: Active | IC50 [3]: 852 nM | Activity [5]: 0.33%

C[C@@H]1CN(c2ccc(F)cn2)C(=O)c2cc(COc3ccc(Cl)cn3)nn21
EC50 [1]: > 10000 nM | Activity [2]: 47.9% | Activity [6]: Active | IC50 [3]: 260 nM | Activity [5]: 2.44%

COc1ccccc1N1C[C@@H](C)n2nc(COc3ccc(Cl)cn3)cc2C1=O
EC50 [1]: > 10000 nM | Activity [2]: 58.5% | IC50 [3]: 690 nM | Activity [4]: Active | Activity [5]: 1.29%

C[C@@H]1CN(c2c(F)cccc2F)C(=O)c2cc(COc3ccc(Cl)cn3)nn21
EC50 [1]: 1420 nM | Activity [2]: 40.3% | Activity [6]: Active | IC50 [3]: 225 nM | Activity [5]: 2.06%

COc1ccc(OCc2cc3n(n2)[C@H](C)CN(c2ccc(F)cc2)C3=O)cc1
EC50 [1]: 1340 nM | Activity [2]: 40.2% | Activity [6]: Active | IC50 [3]: 1040 nM | Activity [5]: 1.76%

C[C@@H]1CN(c2ccc(F)cc2)C(=O)c2cc(COc3ccc(C#N)cc3)nn21
EC50 [1]: 1940 nM | Activity [2]: 38.6% | Activity [6]: Active | IC50 [3]: 784 nM | Activity [5]: 2.53%

Cc1ccc(N2C[C@@H](C)n3nc(COc4ccc(Cl)cn4)cc3C2=O)cc1
EC50 [1]: > 10000 nM | Activity [2]: 70.8% | Activity [6]: Active | IC50 [3]: 410 nM | Activity [5]: 1.39%

Cc1ccccc1OCc1cc2n(n1)[C@H](C)CN(c1ccc(F)cc1)C2=O
EC50 [1]: 1500 nM | Activity [2]: 83.7% | Activity [6]: Active | IC50 [3]: 721 nM | Activity [5]: 1.56%

C[C@@H]1CN(c2ccc(F)cc2)C(=O)c2cc(COc3ccccc3)nn21
EC50 [1]: 46 nM | Activity [2]: 87.7% | Activity [6]: Active | IC50 [3]: 267 nM | Activity [5]: 2.21%

C[C@@H]1CN(c2cc(F)cc(F)c2)C(=O)c2cc(COc3ccc(Cl)cn3)nn21
EC50 [1]: > 10000 nM | Activity [2]: 33.1% | Activity [6]: Active | IC50 [3]: 420 nM | Activity [5]: 2.18%

COc1ccc(N2C[C@@H](C)n3nc(COc4ccc(F)cn4)cc3C2=O)cc1
EC50 [1]: 1380 nM | Activity [2]: 32.3% | Activity [6]: Active | IC50 [3]: 320 nM | Activity [5]: 1.23%

C[C@@H]1CN(c2ccc(F)cc2F)C(=O)c2cc(COc3ccc(Cl)cn3)nn21
EC50 [1]: 2580 nM | Activity [2]: 70.8% | Activity [6]: Active | IC50 [3]: 280 nM | Activity [5]: 1.34%

Cc1cccc(N2C[C@@H](C)n3nc(COc4ccc(Cl)cn4)cc3C2=O)c1
EC50 [1]: 3600 nM | Activity [2]: 69.9% | Activity [6]: Active | IC50 [3]: 392 nM | Activity [5]: 1.71%

C[C@@H]1CN(c2ccc(F)cc2)C(=O)c2cc(COc3cccc(F)c3)nn21
EC50 [1]: 73 nM | Activity [2]: 86.1% | Activity [6]: Active | IC50 [3]: 773 nM | Activity [5]: 1.19%

C[C@@H]1CN(c2ccc(C#N)cc2)C(=O)c2cc(COc3ccc(Cl)cn3)nn21
EC50 [1]: 3320 nM | Activity [2]: 23.1% | Activity [6]: Active | IC50 [3]: 539 nM | Activity [5]: 1.84%

C[C@@H]1CN(c2ccc(F)cc2)C(=O)c2cc(COc3ccc(F)cc3F)nn21
EC50 [1]: 307 nM | Activity [2]: 82.3% | Activity [6]: Active | IC50 [3]: 417 nM | Activity [5]: 1.7%

C[C@@H]1CN(c2ccc(Cl)cc2)C(=O)c2cc(COc3ccc(F)cn3)nn21
EC50 [1]: 364 nM | Activity [2]: 51.6% | Activity [6]: Active | IC50 [3]: 197 nM | Activity [5]: 2.17%

COc1cccc(OCc2cc3n(n2)[C@H](C)CN(c2ccc(F)cc2)C3=O)c1
EC50 [1]: 1840 nM | Activity [2]: 32.4% | Activity [6]: Active | IC50 [3]: 1290 nM | Activity [5]: 1.78%

C[C@@H]1CN(c2cccc(Cl)c2)C(=O)c2cc(COc3ccc(Cl)cn3)nn21
EC50 [1]: 2870 nM | Activity [2]: 65.8% | Activity [6]: Active | IC50 [3]: 558 nM | Activity [5]: 1.63%

C[C@@H]1CN(c2ncccc2F)C(=O)c2cc(COc3ccc(Cl)cn3)nn21
EC50 [1]: > 10000 nM | Activity [2]: 32.4% | Activity [6]: Active | IC50 [3]: 362 nM | Activity [5]: 1.64%

C[C@@H]1CN(c2ccc(F)cc2)C(=O)c2cc(COc3ncccc3F)nn21
EC50 [1]: 4300 nM | Activity [2]: 78.5% | Activity [6]: Active | IC50 [3]: 1100 nM | Activity [5]: 2.22%

C[C@@H]1CN(c2cccc(C#N)c2)C(=O)c2cc(COc3ccc(Cl)cn3)nn21
EC50 [1]: > 10000 nM | Activity [2]: 32.2% | Activity [6]: Active | IC50 [3]: 825 nM | Activity [5]: 1.75%

C[C@@H]1CN(c2ccc(F)cc2)C(=O)c2cc(COc3ccccc3Cl)nn21
EC50 [1]: 419 nM | Activity [2]: 84.4% | Activity [6]: Active | IC50 [3]: 532 nM | Activity [5]: 1.63%

C[C@@H]1CN(c2ccc(Cl)cc2)C(=O)c2cc(COc3ccc(Cl)cn3)nn21
EC50 [1]: 3310 nM | Activity [2]: 51.2% | Activity [6]: Active | IC50 [3]: 1230 nM | Activity [5]: 0.94%

C[C@@H]1CN(c2ccc(F)nc2)C(=O)c2cc(COc3ccc(Cl)cn3)nn21
EC50 [1]: > 10000 nM | Activity [2]: 30.6% | Activity [6]: Active | IC50 [3]: 408 nM | Activity [5]: 1.45%

C[C@@H]1CN(c2cccc(F)c2)C(=O)c2cc(COc3ccc(Cl)cn3)nn21
EC50 [1]: 5970 nM | Activity [2]: 63.5% | Activity [6]: Active | IC50 [3]: 206 nM | Activity [5]: 1.38%

Cc1ccc(OCc2cc3n(n2)[C@H](C)CN(c2ccc(F)cc2)C3=O)cc1
EC50 [1]: 1080 nM | Activity [2]: 92.5% | Activity [6]: Active | IC50 [3]: 1190 nM | Activity [5]: 1.72%

COc1cccc(N2C[C@@H](C)n3nc(COc4ccc(Cl)cn4)cc3C2=O)c1
EC50 [1]: 5070 nM | Activity [2]: 78% | Activity [6]: Active | IC50 [3]: 313 nM | Activity [5]: 2%

COc1ccc(N2C[C@@H](C)n3nc(COc4ccc(Cl)cn4)cc3C2=O)cc1
EC50 [1]: 4330 nM | Activity [2]: 59.4% | Activity [6]: Active | IC50 [3]: 439 nM | Activity [5]: 2.07%

Source: ChEMBL document CHEMBL3616441, “Discovery of a Selective and CNS Penetrant Negative Allosteric Modulator of Metabotropic Glutamate Receptor Subtype 3 with Antidepressant and Anxiolytic Activity in Rodents” (J Med Chem, 2015)
